“Also recorded” adds a separate entry of the source.
Legend:
[1] = tested on: chimeric AgrC-III-IV receptor; assay: AgrC-III agonism assay; format: cell-based, Staphylococcus aureus; conditions: S. aureus RN9532 reporter strain
Method in brief: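 Uses an agr-null group-I strain carrying a P3-blaZ reporter plasmid. The chimeric receptor joins the group-III AgrC N-terminal sensor domain to the group-IV AgrC C-terminal histidine kinase domain, followed by the agrA coding sequence. Test peptides were serially diluted from stock to give dose-response data. β-lactamase activity was the read-out (modified literature assay), and EC50 was calculated from the curves.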

[2] = tested on: constitutively active AgrC-I receptor mutant; conditions: cited from earlier work
AgrC-III [3] = molecular target: T1, AgrC-III (Staphylococcus aureus, UniProt O33590); conditions: read-out: AgrC-III antagonism IC50 value (CI); S. aureus AH1747 group-III P3-gfp reporter; CI = 95% confidence interval; cited from earlier work
AgrC-III [4] = molecular target: T1, AgrC-III; assay: AgrC-III antagonism assay; format: cell-based; conditions: ratio of IC50 values vs AIP-III D4A
AgrC-III [5] = molecular target: T1, AgrC-III; conditions: cited from earlier work

Row | Substance | AgrC-III agonistic activity in words [1] | mode of action on constitutively active AgrC-I receptor mutant [2] | IC50 (AgrC-III [3]) | AgrC-III agonism EC50 value relative to AIP-III ([1]; Figure S-2) | fold weaker / reduced AgrC-III inhibitory activity relative to AIP-III D4A (AgrC-III [4]) | fold less active as AgrC-III inhibitor relative to AIP-I D5A (AgrC-III [5])
1 | G-V-N-A-(C-S-S-L-F) [AIP-II] | inactivity | inverse agonist | 0.532 nM |  |  | 
2 | I-N-(C-A-F-L-L) [AIP-III D4A] |  |  | 0.0506 nM |  |  | 
3 | I-N-(C-D-F-L-L) [AIP-III] |  | neutral antagonists |  |  |  | 
4 | I-N-(C-D-F-L-dL) [AIP-III D-L7] | agonistic activity; also recorded: able to activate AgrC-III (with analogous activity as AIP-III |  |  | comparable to AIP-III |  | 
5 | Y-S-T-(C-D-F-I-M) [AIP-I] | inactivity |  | 0.522 nM |  | 10 fold | 10 fold
6 | Y-S-T-(C-Y-F-I-M) [AIP-IV] | inactivity | neutral antagonists | 0.46 nM |  |  | 
